Here are results for one compound from ChEMBL document CHEMBL1142132, “Sublethal concentrations of the aminoglycoside amikacin interfere with cell division without affecting chromosome dynamics” (2007).

The subject of test [1] is Escherichia coli. As to the kind of experiment: Distribution of Escherichia coli AB1157 IL05 new born cells containing eight ori foci at 16 ug/ml after 14 hrs incubation. The class given is functional. The gist of the method: (§1)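 IL05(pWX6) (LacI-CFP/TetR-YFP marking ori and ter arrays) grown at 37°C in M9-sodium acetate with required amino acids, 100 μg/ml ampicillin, 0.5 mM IPTG, 40 ng/ml anhydrotetracycline. AMK added at OD600 0.05. After 14 h, cells placed on 1% agarose-PBS pads, imaged (×100, phase plus fluorescence). 200 cells per culture classified by ori/ter foci number; three independent experiments.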

Test [2] relates to Escherichia coli. Put plainly: Distribution of Escherichia coli AB1157 IL05 new born cells containing one ori and one ter foci at 16 ug/ml after 14 hrs incubation. The class given is functional. The gist of the method: as §1
Test [3] relates to Escherichia coli. Put plainly: Distribution of Escherichia coli AB1157 IL05 new born cells containing duplicated sister ori foci at 32 ug/ml after 14 hrs incubation. Format: functional. The procedure, abridged:
as §1

Test [4] concerns Escherichia coli. Put plainly: Distribution of Escherichia coli AB1157 IL05 new born cells containing eight ori foci at 32 ug/ml after 14 hrs incubation. The class given is functional. The gist of the method: as §1
Test [5] relates to Escherichia coli. As to the kind of experiment: Distribution of Escherichia coli AB1157 IL05 new born cells containing four ori foci at 32 ug/ml after 14 hrs incubation. The class given is functional. The gist of the method:
as §1

Test [6] relates to Escherichia coli. Put plainly: Assembly of Z-ring in Escherichia coli AB1157 IL06(pCP12) cells at 4 ug/ml.
Test [7] has as its system Escherichia coli. Put plainly: Distribution of Escherichia coli AB1157 IL05 new born cells containing duplicated sister ori foci at 4 ug/ml after 14 hrs incubation. Format: functional. The procedure, abridged: as §1
For test [8], the system named is Escherichia coli. As to the kind of experiment: Distribution of Escherichia coli AB1157 IL05 new born cells containing eight ori foci at 8 ug/ml after 14 hrs incubation. Format: functional. The gist of the method: as §1
The subject of test [9] is Escherichia coli. As to the kind of experiment: Distribution of Escherichia coli AB1157 IL05 new born cells containing duplicated ori and ter foci at 8 ug/ml after 14 hrs incubation. Format: functional. The gist of the method:
as §1

Test [10] relates to Escherichia coli. As to the kind of experiment: Distribution of Escherichia coli AB1157 IL05 new born cells containing four ori foci at 8 ug/ml after 14 hrs incubation. The class given is functional. The procedure, abridged:
as §1

Test [11] has as its system Escherichia coli. As to the kind of experiment: Distribution of Escherichia coli AB1157 IL05 new born cells containing four ori foci at 4 ug/ml after 14 hrs incubation. The class given is functional. The procedure, abridged:
as §1

Test [12] has as its system Escherichia coli. Put plainly: Distribution of Escherichia coli AB1157 IL05 new born cells containing duplicated ori and ter foci at 4 ug/ml after 14 hrs incubation. Format: functional. The gist of the method: as §1
Test [13] relates to Escherichia coli. Put plainly: Distribution of Escherichia coli AB1157 IL05 new born cells containing eight ori foci at 4 ug/ml after 14 hrs incubation. The class given is functional. The procedure, abridged: as §1
Test [14] has as its system Escherichia coli. As to the kind of experiment: Distribution of Escherichia coli AB1157 IL05 new born cells containing one ori and one ter foci at 32 ug/ml after 14 hrs incubation. Format: functional. The procedure, abridged:
as §1

In test [15] the test system is Escherichia coli. Put plainly: Distribution of Escherichia coli AB1157 IL05 new born cells containing one ori and one ter foci at 4 ug/ml after 14 hrs incubation. Format: functional. The procedure, abridged:
as §1

For test [16], the system named is Escherichia coli. Put plainly: Distribution of Escherichia coli AB1157 IL05 new born cells containing one ori and one ter foci at 8 ug/ml after 14 hrs incubation. The class given is functional. The gist of the method:
as §1

Test [17] relates to Escherichia coli. As to the kind of experiment: Distribution of Escherichia coli AB1157 IL05 new born cells containing duplicated ori and ter foci at 16 ug/ml after 14 hrs incubation. The class given is functional. The procedure, abridged:
as §1

In test [18] the test system is Escherichia coli. As to the kind of experiment: Loss of cell viability in Escherichia coli AB1157 IL05 above 16 ug/ml after 8 hrs incubation. Format: functional, organism-based.
In test [19] the test system is Escherichia coli. As to the kind of experiment: Distribution of Escherichia coli AB1157 IL05 new born cells containing duplicated ori and ter foci at 32 ug/ml after 14 hrs incubation. Format: functional. The procedure, abridged: as §1
Test [20] concerns Escherichia coli. As to the kind of experiment: Distribution of Escherichia coli AB1157 IL05 new born cells containing four ori foci at 16 ug/ml after 14 hrs incubation. The class given is functional. The procedure, abridged:
as §1

In test [21] the test system is Escherichia coli. As to the kind of experiment: Sublethal concentration measured by presence of granular bodies in Escherichia coli AB1157 IL05 cells at 4 ug/ml after 14 hrs incubation. The class given is functional, organism-based. The gist of the method:
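IL05(pWX6) grown 14 h at 37°C in acetate minimal medium with AMK added at OD600 0.05. Cells then examined by phase-contrast microscopy in 27% gelatin-containing minimal medium, scoring polar granular bodies and nucleoids.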

For test [22], the system named is Escherichia coli. Put plainly: Distribution of Escherichia coli AB1157 IL05 new born cells containing duplicated sister ori foci at 8 ug/ml after 14 hrs incubation. The class given is functional. The gist of the method: as §1
In test [23] the test system is Escherichia coli. As to the kind of experiment: Distribution of Escherichia coli AB1157 IL05 new born cells containing duplicated sister ori foci at 16 ug/ml after 14 hrs incubation. The class given is functional. The gist of the method:
as §1

SMILES strings stand for the structures. Calls of active or inactive are those of the source. The calls are words filed in the database; no cut-off is given here.

As to `NCC[C@H](O)C(=O)N[C@@H]1C[C@H](N)[C@@H](O[C@H]2O[C@H](CN)[C@@H](O)[C@H](O)[C@H]2O)[C@H](O)[C@H]1O[C@H]1O[C@H](CO)[C@@H](O)[C@H](N)[C@H]1O` [AMIKACIN], the Activity in the test with Escherichia coli [1] was 11%; in the test on Escherichia coli [2] it was 6%; with Escherichia coli [3], 37%; in the test with Escherichia coli [4], 0%; with Escherichia coli [5] it was 0%; in the test with Escherichia coli [6], 35%. The Activity worked out at 0% in the test on Escherichia coli [7]; 5% in the test with Escherichia coli [8]; 36% in the test with Escherichia coli [9]; 69% with Escherichia coli [10]; 44% in the test on Escherichia coli [11]; 48% in the test with Escherichia coli [12]. For the same compound, the Activity with Escherichia coli [13] was 8%; with Escherichia coli [14], 32%; with Escherichia coli [15], 0%; with Escherichia coli [16] it was 0%; in the test with Escherichia coli [17], 34%; in the test with Escherichia coli [19] it was 31%. In addition, the Activity is recorded as 46% in the test with Escherichia coli [20], 0% with Escherichia coli [22] and 3% in the test on Escherichia coli [23]. In addition, in the test on Escherichia coli [18], the outcome was inactive. In addition, in the test with Escherichia coli [21], the result was Active.
